Article PMC7931646 (The Journal of Experimental Medicine, 2021)
≈ marks a conversion by molar mass, not a printed value. Like-named read-outs stand apart in the source and are kept apart here.

How the values were obtained:
CSF Aβ42 = conditions: human, ref Ahn et al., 2020, cited from earlier work; for CSF Aβ42 levels lowered: MAD study
CYP450 3A4 = CYP450 3A4 (Homo sapiens, UniProt P08684); experiment: CYP450 inhibition, recombinant isoform; type: in vitro ADME
Summary of the method: (§1)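 Recombinant human CYP450 isoforms were incubated with isoform-specific probe substrates; for CYP3A4 these were midazolam and testosterone. Inhibition was quantified by LC-MS/MS analysis of probe-substrate turnover.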

[1] = Liver microsomal stability, human; type: in vitro ADME; conditions: liver microsomes
Summary of the method: (§2)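 Test compound at 1 µM was incubated for 30 min with liver microsomes at 1 mg/ml (human, rat or mouse). Result is percent of parent compound remaining.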

CYP450 2C9 = CYP450 2C9 (Homo sapiens, UniProt P11712); experiment: CYP450 inhibition, recombinant isoform; type: in vitro ADME
Chain of CYP450 2C9 (P11712 whole entry, canonical isoform): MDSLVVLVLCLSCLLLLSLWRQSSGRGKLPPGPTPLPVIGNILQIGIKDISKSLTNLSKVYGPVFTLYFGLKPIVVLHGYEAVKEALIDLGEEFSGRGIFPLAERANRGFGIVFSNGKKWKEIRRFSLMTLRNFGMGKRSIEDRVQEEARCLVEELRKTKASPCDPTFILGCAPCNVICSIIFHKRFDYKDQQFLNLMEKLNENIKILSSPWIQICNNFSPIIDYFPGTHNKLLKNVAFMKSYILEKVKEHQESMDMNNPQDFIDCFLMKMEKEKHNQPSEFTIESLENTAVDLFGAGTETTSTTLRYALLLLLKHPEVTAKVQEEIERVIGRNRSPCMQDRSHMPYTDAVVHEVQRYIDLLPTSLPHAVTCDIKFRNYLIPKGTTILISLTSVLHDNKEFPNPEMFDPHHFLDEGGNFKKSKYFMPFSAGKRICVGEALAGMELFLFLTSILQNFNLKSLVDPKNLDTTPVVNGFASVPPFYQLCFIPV

CYP450 2D6 = CYP450 2D6 (Homo sapiens, UniProt P10635); experiment: CYP450 inhibition, recombinant isoform; type: in vitro ADME
Chain of CYP450 2D6 (P10635 whole entry, canonical isoform): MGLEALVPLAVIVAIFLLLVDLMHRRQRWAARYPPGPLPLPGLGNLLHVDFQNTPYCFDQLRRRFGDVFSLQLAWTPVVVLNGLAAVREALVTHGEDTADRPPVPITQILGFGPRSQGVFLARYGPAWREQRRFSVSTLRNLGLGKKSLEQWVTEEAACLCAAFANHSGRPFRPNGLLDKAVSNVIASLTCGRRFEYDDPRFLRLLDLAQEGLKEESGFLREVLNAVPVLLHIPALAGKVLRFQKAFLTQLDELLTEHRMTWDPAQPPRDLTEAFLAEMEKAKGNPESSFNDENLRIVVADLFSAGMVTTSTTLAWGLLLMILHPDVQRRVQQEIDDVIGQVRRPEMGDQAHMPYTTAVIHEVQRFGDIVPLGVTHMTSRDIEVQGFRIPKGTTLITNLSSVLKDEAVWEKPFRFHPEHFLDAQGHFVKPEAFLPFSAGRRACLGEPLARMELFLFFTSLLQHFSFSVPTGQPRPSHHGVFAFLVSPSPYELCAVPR
Summary of the method: as §1

CYP450 1A2 = molecular target: T1, CYP450 1A2 (Homo sapiens, UniProt P05177); experiment: CYP450 inhibition, recombinant isoform; type: in vitro ADME
T1 sequence (P05177 1-516): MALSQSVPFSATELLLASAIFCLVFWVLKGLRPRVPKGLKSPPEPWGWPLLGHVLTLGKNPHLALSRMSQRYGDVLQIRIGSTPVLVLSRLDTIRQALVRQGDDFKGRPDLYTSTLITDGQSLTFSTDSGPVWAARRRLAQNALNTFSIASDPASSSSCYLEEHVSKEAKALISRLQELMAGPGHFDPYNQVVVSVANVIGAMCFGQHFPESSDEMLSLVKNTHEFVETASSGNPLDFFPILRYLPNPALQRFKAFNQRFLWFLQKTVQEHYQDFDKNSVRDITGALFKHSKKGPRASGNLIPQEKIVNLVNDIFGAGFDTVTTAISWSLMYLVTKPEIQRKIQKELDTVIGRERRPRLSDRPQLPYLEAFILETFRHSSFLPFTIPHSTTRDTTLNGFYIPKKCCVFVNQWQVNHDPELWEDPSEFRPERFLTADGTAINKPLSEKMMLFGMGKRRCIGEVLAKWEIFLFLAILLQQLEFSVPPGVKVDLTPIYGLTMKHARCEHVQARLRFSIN
Summary of the method: as §1

[2] = tested on: S. typhimurium strains TA1535, TA1537, TA98, TA100 and E. coli strain WP2 (uvrA); experiment: GLP Salmonella–Escherichia coli/microsome plate incorporation; type: cell-based, Salmonella typhimurium; conditions: S. typhimurium TA98 and TA100, only with Aroclor-induced rat liver S9; data not shown
Summary of the method: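 GLP plate-incorporation mutagenicity test using S. typhimurium TA1535, TA1537, TA98 and TA100 and E. coli WP2 (uvrA). Each strain was run with and without a metabolic activation mix of Aroclor 1254–induced rat liver microsomes (S9). Read-out is revertant bacterial growth.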

[3] = Kinetic solubility in simulated intestinal fluids; type: physicochemical; conditions: for FaSSIF dissolved compound concentration: FaSSIF pH 6.5, UV/Vis absorbance; for FeSSIF dissolved compound concentration: FeSSIF pH 5.8, UV/Vis absorbance
Summary of the method: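 Dissolved test compound concentration in FaSSIF or FeSSIF simulated intestinal fluids, determined by UV/Vis absorbance.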

CYP450 2C19 = CYP450 2C19 (Homo sapiens, UniProt P33261); experiment: CYP450 inhibition, recombinant isoform; type: in vitro ADME
Chain of CYP450 2C19 (P33261 whole entry, canonical isoform): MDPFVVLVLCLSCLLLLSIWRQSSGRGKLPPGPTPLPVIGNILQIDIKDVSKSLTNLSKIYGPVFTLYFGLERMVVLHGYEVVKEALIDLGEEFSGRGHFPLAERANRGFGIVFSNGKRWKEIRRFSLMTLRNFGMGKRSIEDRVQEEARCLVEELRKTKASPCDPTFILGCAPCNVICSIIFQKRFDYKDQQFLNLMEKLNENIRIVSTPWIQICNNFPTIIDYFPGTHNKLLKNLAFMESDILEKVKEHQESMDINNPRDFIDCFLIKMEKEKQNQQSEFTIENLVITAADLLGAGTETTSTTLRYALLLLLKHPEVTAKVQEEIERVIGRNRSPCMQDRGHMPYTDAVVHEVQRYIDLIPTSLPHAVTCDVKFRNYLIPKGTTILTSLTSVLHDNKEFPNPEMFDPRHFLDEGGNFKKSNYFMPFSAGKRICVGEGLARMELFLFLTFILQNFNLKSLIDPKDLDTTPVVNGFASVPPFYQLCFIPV
Summary of the method: as §1

[4] = Plasma protein binding, equilibrium dialysis; type: in vitro ADME; conditions: mouse
Summary of the method: (§3)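 Equilibrium dialysis of test compound in human, rat or mouse plasma against buffer across a semipermeable membrane. Compound concentrations in both compartments were measured by LC/MS, and percent bound was derived from them.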

[5] = Plasma protein binding, equilibrium dialysis; type: in vitro ADME; conditions: rat
Summary of the method: as §3

[6] = Liver microsomal stability, mouse; type: in vitro ADME; conditions: liver microsomes
Summary of the method: as §2

[7] = GLP 28-d IND-enabling safety/toxicology study of compound 1 in rats; type: in vivo, rat; conditions: data not shown
[8] = Kinetic aqueous solubility, PBS pH 7.4; type: physicochemical; conditions: PBS buffer, pH 7.4, aqueous buffer, kinetic from dmso stock
Summary of the method: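 Kinetic solubility in PBS at pH 7.4, read by UV/Vis absorbance and reported in micromolar.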

[9] = tested on: S. typhimurium bacterial strains TA98, TA100, TA1535, TA1537; experiment: Non-GLP screening; type: cell-based, Salmonella typhimurium; conditions: 5–100 µM, with and without Aroclor-induced rat liver S9
Summary of the method: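 Non-GLP mini-Ames screen using S. typhimurium TA98, TA100, TA1535 and TA1537, with and without Aroclor-induced rat liver S9. Test article was applied at 5–100 µM. Read-out was bacterial growth from reversion of the histidine mutation.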

hERG channel = hERG channel (Homo sapiens, UniProt Q12809); experiment: Patch-Xpress patch-clamp hERG assay in HEK-293 cells; type: cell-based
Chain of hERG channel (Q12809 whole entry): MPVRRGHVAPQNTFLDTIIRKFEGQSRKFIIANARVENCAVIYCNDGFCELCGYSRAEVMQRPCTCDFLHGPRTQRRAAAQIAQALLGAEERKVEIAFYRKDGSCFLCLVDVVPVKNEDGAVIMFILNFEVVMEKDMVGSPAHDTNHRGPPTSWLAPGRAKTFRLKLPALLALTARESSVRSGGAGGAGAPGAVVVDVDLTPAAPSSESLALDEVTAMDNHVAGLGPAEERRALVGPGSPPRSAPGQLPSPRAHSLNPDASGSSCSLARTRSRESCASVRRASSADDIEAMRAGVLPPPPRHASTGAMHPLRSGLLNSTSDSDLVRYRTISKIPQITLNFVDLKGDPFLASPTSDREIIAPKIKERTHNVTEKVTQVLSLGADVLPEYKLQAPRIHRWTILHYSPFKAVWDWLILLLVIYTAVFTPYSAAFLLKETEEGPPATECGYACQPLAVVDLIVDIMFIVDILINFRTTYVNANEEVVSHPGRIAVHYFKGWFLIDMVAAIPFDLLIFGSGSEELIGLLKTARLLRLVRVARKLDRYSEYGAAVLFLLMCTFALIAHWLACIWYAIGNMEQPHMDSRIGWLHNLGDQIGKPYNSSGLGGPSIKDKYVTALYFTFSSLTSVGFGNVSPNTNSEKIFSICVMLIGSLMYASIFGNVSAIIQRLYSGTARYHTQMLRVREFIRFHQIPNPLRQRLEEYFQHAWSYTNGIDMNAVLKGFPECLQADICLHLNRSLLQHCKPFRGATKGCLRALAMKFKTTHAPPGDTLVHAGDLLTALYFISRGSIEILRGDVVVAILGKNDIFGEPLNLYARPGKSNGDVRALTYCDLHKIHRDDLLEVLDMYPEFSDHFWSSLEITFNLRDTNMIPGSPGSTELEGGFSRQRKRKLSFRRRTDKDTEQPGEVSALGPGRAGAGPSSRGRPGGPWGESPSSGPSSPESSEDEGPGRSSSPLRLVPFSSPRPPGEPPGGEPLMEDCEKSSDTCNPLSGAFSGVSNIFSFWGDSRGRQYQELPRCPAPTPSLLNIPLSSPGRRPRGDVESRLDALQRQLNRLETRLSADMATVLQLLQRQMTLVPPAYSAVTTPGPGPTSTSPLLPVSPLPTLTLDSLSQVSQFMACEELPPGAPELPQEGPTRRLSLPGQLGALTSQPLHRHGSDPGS

[10] = Liver microsomal stability, rat; type: in vitro ADME; conditions: liver microsomes
Summary of the method: as §2

P-glycoprotein (MDR1) = experiment: MDR1-MDCK permeability; type: in vitro ADME; conditions: dog
Summary of the method: (§4)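 Transport across MDR1-MDCK cell monolayers. Apparent permeability was measured in the apical-to-basolateral direction (× 10−6 cm/s). Efflux ratio was calculated as Papp B-A / Papp A-B.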

MDR1-MDCK permeability = type: in vitro ADME; conditions: dog
Summary of the method: as §4

[11] = GLP 28-d IND-enabling safety/toxicology study of compound 1 in NHPs; type: in vivo, NHP; conditions: data not shown
[12] = Plasma protein binding, equilibrium dialysis; type: in vitro ADME; conditions: human
Summary of the method: as §3

plasma Aβ42 = conditions: human, 250 mg, SAD study; ref Yu et al., 2014; cited from earlier work
CSF Aβ42 and Aβ40 = conditions: human, 200 mg, ref Soares et al., 2016, cited from earlier work
γ-secretase = conditions: ref Green et al., 2009; cited from earlier work
[13] = ref Green et al., 2009; cited from earlier work
[14] = CYP450 IC50 3A4 (m), probe substrate midazolam

Chain of CYP450 3A4 (P08684 whole entry, canonical isoform): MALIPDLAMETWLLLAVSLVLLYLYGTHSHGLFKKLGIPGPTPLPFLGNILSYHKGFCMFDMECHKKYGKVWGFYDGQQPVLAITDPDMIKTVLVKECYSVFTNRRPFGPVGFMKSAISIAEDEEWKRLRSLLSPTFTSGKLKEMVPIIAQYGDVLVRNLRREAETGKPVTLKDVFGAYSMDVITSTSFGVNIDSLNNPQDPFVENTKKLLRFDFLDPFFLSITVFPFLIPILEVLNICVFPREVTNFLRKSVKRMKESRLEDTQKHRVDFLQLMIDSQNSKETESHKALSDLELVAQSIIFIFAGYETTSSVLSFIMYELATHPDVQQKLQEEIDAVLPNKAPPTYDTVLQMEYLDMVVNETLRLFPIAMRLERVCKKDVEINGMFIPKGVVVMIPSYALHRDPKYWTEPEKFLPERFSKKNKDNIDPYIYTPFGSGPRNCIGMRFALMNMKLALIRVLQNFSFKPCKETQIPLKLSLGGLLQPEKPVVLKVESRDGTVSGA

SMILES | IC50 (CYP450 3A4) [µM] | IC50 (CYP450 3A4; [14]) [µM] | remaining at 0.5 h, 1 µM [1] [%] | IC50 (CYP450 2C9) [µM] | IC50 (CYP450 2D6) [µM] | IC50 (CYP450 1A2) [µM] | FaSSIF dissolved compound concentration [3] | FeSSIF dissolved compound concentration [3] | IC50 (CYP450 2C19) [µM] | fraction unbound [4] | fraction unbound [5] | remaining at 0.5 h, 1 µM [6] [%] | solubility kinetic [8] [µM] | Ames [9] | IC50 (hERG channel) [µM] | remaining at 0.5 h, 1 µM [10] [%] | efflux ratio (P-glycoprotein (MDR1)) | Papp A→B (MDR1-MDCK permeability) [×10⁻⁶ cm/s] | fraction unbound [12] | further results
Cc1cn(-c2ccc3n(c2=O)CCN([C@@H](C)[C@@H]2CC[C@H](c4cc(F)c(Cl)cc4C(F)(F)F)O2)C3=O)cn1 [PF-06648671] | – | – | – | – | – | – | – | – | – | – | – | – | – | – | – | – | – | – | – | CSF Aβ42 levels lowered (CSF Aβ42; 100 mg): 44%; CSF Aβ42 levels lowered (CSF Aβ42; 200 mg): 59%; CSF Aβ42 levels lowered (CSF Aβ42; 360 mg): 65%; safety profile (CSF Aβ42; up to 360 mg qd for 14 d): good safety profile
COc1nc(-c2cc(C)c(N[C@@H](C)c3ccc(F)cc3)nn2)ccc1-n1cnc(C)c1 [Compound 1, (S)-N-(1-(4-fluorophenyl)ethyl)-6-(6-methoxy-5-(4-methyl-1H-imidazol-1-yl)pyridin-2-yl)-4-methylpyridazin-3-amine] | 8.9 | 14 | 78 | 1.3 | 4.7 | 37 | >100/ >100 | >100/ >100 | 6.9 | 0.002 | 0.001 | 76 | 6.6 (≈ 2.76 µg/mL) | Positive | 6.2 | 84 | 0.9 | 37.2 | 0.004 | Ames assay results [2]: highly variable; finding in GLP 28-d IND-enabling study in rat [7]: potentially mutagenic metabolite(s); finding in GLP 28-d IND-enabling study in NHPs [11]: evidence of corrected QT interval prolongation
COc1nc(/C=C/c2nc3n(n2)CCC[C@H]3c2ccccc2C(F)(F)F)ccc1-n1cnc(C)c1 [E2212] | – | – | – | – | – | – | – | – | – | – | – | – | – | – | – | – | – | – | – | maximal lowering of plasma Aβ42 levels (AUC0–24 h) (plasma Aβ42): 44.1%
CNc1nc(Nc2ccc(-n3cnc(C)n3)c(OC)c2)nc2c1CC[C@H]2c1ccc(F)cc1 [BMS-932481] | – | – | – | – | – | – | – | – | – | – | – | – | – | – | – | – | – | – | – | maximal lowering of CSF Aβ40 levels (CSF Aβ42 and Aβ40; 2-wk MAD study): 74%; maximal lowering of CSF Aβ42 levels (CSF Aβ42 and Aβ40; 2-wk MAD study): 77%; stage 3 elevations in alanine amino transferase (CSF Aβ42 and Aβ40): two of six subjects
COc1nc(-c2cc(C)c(N[C@@H](C)c3c(F)cc(F)cc3F)nn2)ccc1-n1cnc(C)c1 [Compound 3, (S)-6-(6-methoxy-5-(4-methyl-1H-imidazol-1-yl)pyridin-2-yl)-4-methyl-N-(1-(2,4,6-trifluorophenyl)ethyl)pyridazin-3-amine] | 17 | 19 | 100 | 1.3 | 20 | 3.6 | 79 | 82 | 13 | 0.003 | 0.003 | 100 | < 1.3 | Negative | 3.1 | 100 | 1.1 | 30.2 | 0.003 | CYP450 2C9 IC50 relative to Aβ42 IC50 (CYP450 2C9): over 200 fold; safety margin between Aβ42 IC50 and hERG IC20 (hERG channel): > 100 fold; IC20 (hERG channel; human, HEK-293 cells expressing hERG): 1 µM
C[C@@H](C(=O)O)c1ccc(-c2ccccc2)c(F)c1 [R-flurbiprofen] | – | – | – | – | – | – | – | – | – | – | – | – | – | – | – | – | – | – | – | in vitro GSM activity (γ-secretase): weak; efficacy in phase 3 human trials [13]: did not show efficacy
